# Calls of active or inactive are those of the source. The rule behind the calls is not given here.
# Legend:
# [1] = tested on: Plasmodium falciparum; assay: Antimalarial activity against multidrug-resistant Plasmodium falciparum K1 assessed as [3H]-hypoxanthine incorporation 24 to 42 hrs by scintillation counting analysis; assay type: functional, organism-based
# Summary of the method: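 Microculture radioisotope technique against multidrug-resistant K1 parasites; dihydroartemisinin as reference drug.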
# [2] = tested on: Mycobacterium tuberculosis; assay: Antimicrobial activity against Mycobacterium tuberculosis H37Ra assessed as growth inhibition by green fluorescent protein-based fluorescent detection; assay type: functional, organism-based
# Summary of the method: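 Growth inhibition read by GFP-based fluorescence; isoniazid as reference drug; result reported as MIC.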
# [3] = tested on: KB; assay: Cytotoxicity against human KB cells by colorimetric method; assay type: functional, cell-based
# Summary of the method: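 KB cells assayed by the method of O'Brien and coworkers; ellipticine as reference compound; IC50 derived.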
# [4] = tested on: Vero; assay: Cytotoxicity against african green monkey Vero cells by colorimetric method; assay type: cell-based; conditions: Chlorocebus sabaeus
# Summary of the method: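 Vero cells assayed by a colorimetric method; ellipticine as reference compound; IC50 derived.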
SMILES,Activity [1],Activity [2],inhibition [3],IC50 [4],IC50 [3]
COc1c(O)c2c3c(c(O)cc(C)c3c1O)C(=O)[C@](C)(C/C=C(\C)CC/C=C(\C)CC[C@@H](O)C(C)(C)O)C2=O,inactive,inactive,inactive,–,–
CO[C@@]1(C/C=C(\C)CC/C=C(\C)CC[C@@H](O)C(C)(C)O)C(=O)c2c(O)cc(C)c3c(O)c(C)c(O)c(c23)C1=O,inactive,inactive,–,34.2 µM,48.4 µM
C=C(C)C#Cc1cc(C(=O)O)ccc1O,inactive,inactive,inactive,–,–
CC1=C[C@@H]2[C@H]3[C@H]([C@H](O)C(=O)[C@]24C(=O)N[C@@H](CC(C)C)[C@@H]4[C@@H]1C)[C@@H](O)CCC[C@]3(C)O,inactive,inactive,inactive,–,–

# — ChEMBL document CHEMBL3352439, “γ-Butyrolactone, cytochalasin, cyclic carbonate, eutypinic acid, and phenalenone derivatives from the soil fungus Aspergillus sp. PSU-RSPG185” (J Nat Prod, 2014)
